Test results as given in ChEMBL document CHEMBL1828582, “Synthesis and Na+/H+ exchanger inhibitory activity of benzoylguanidine derivatives” (Eur J Med Chem, 2011).

Assays:
[1] = Antiischemic activity against Na2S2O4-induced hypoxia/reoxygenation cell injury in neonatal rat primary cardiac myocytes assessed as increase in cell survival rate at 10^-4 mol/L by MTT assay; assay type: functional, Cardiac muscle cell
How it was run: (§1)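 Neonatal rat primary cardiomyocytes, six wells per group. Hypoxia induced with 50 mmol/L Na2S2O4 in serum-free DMEM for 2 h, then reoxygenated 4 h in DMEM with 10% serum. Drug added in serum-free DMEM 1 h before reoxygenation, final 10^-6, 10^-5, 10^-4 mol/L. MTT (5 mg/mL) for 4 h, formazan dissolved in DMSO, A490. Survival = treated OD/normal control OD.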

[2] = Antiischemic activity against Na2S2O4-induced hypoxia/reoxygenation cell injury in neonatal rat primary cardiac myocytes assessed as cell viability at 10^-4 mol/L by MTT assay; assay type: functional; settings: Cardiac muscle cell; how it was run: as §1
[3] = Antiischemic activity against Na2S2O4-induced hypoxia/reoxygenation cell injury in neonatal rat primary cardiac myocytes assessed as cell viability at 10^-6 mol/L by MTT assay; assay type: functional; settings: Cardiac muscle cell; how it was run: as §1
[4] = Antiischemic activity against Na2S2O4-induced hypoxia/reoxygenation cell injury in neonatal rat primary cardiac myocytes assessed as increase in cell survival rate at 10^-6 mol/L by MTT assay; assay type: functional, Cardiac muscle cell; how it was run: as §1
[5] = Antiischemic activity against Na2S2O4-induced hypoxia/reoxygenation cell injury in neonatal rat primary cardiac myocytes assessed as increase in cell survival rate at 10^-5 mol/L by MTT assay; assay type: functional, Cardiac muscle cell; how it was run: as §1
[6] = Antiischemic activity against Na2S2O4-induced hypoxia/reoxygenation cell injury in neonatal rat primary cardiac myocytes assessed as cell viability at 10^-5 mol/L by MTT assay; assay type: functional; settings: Cardiac muscle cell; how it was run: as §1

Row | Compound | Activity [1] | MTT OD at 100 µM [2] | MTT OD at 1 µM [3] | Activity [4] | Activity [5] | MTT OD at 10 µM [6]
1 | COc1ccc(CN2CCN(CCOc3ccc(C(=O)NC(=N)N)cc3NC(=O)c3ccc(Cl)cc3Cl)CC2)c(OC)c1OC | 58.33% | 0.488 absorbance | 0.362 absorbance | 49.27% | 55.52% | 0.409 absorbance
2 | COc1ccc(CN2CCN(CCOc3ccc(C(=O)NC(=N)N)cc3NC(=O)c3ccccc3[N+](=O)[O-])CC2)c(OC)c1OC | 56.48% | 0.434 absorbance | 0.353 absorbance | 48.05% | 51.45% | 0.379 absorbance
3 | COc1ccc(CN2CCN(Cc3ccc(C(=O)N=C(N)N)cc3[N+](=O)[O-])CC2)c(OC)c1OC | 69.24% | 0.532 absorbance | 0.37 absorbance | 50.41% | 59.78% | 0.44 absorbance
4 | COc1ccc(CN2CCN(CCOc3ccc(C(=O)NC(=N)N)cc3NC(=O)c3sccc3C)CC2)c(OC)c1OC | 72.41% | 0.556 absorbance | 0.391 absorbance | 53.22% | 61.63% | 0.454 absorbance
